In ChEMBL document CHEMBL3397015, “Naturally occurring polyphenol, morin hydrate, inhibits enzymatic activity of N-methylpurine DNA glycosylase, a DNA repair enzyme with various roles in human disease” (Bioorg Med Chem, 2015):
Where “and” joins values, the source holds several entries; their conditions need not be identical. Equal values may be shown once. Where a name gives a salt, the structure may show the parent alone. Calls of active or inactive are those of the source. No cut-off for these calls is given here.

Key:
[1] = molecular target: N-glycosylase/DNA lyase (Homo sapiens) (UniProt O15527); test: Inhibition of OGG1 in human HeLa cells assessed as reduction in DNA repair at 200 and 300 uM using 8-oxodG-containing M13mp18 plasmids by plasmid based in-cell repair assay
Procedure, shortened: (§1)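 A549 or HeLa cells (DMEM, 10% FBS) treated with compound (0, 200, 300 µM) and transfected with in vitro–built 8-oxo-dG-containing M13mp18 plasmid (lesion at EcoRI site). Plasmids recovered, digested with EcoRI (lesion site) and SacI (internal control), and used for plaque formation to calculate repair.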

[2] = molecular target: T1, DNA-3-methyladenine glycosylase (Homo sapiens, UniProt P29372); test: Inhibition of human purified MPG binding to immobilized ethenoadenine containing 5'-TCGAGGATCCTGAGCTCGAGTCGACGXTCGCGAATTCTGCGGATCCAAGC-3' duplex oligonucleotide at 5 to 40 uM by SPR assay
Procedure, shortened: (§2)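 εA-containing 50-mer biotinylated and immobilised on a streptavidin C1 chip. 30 nM hMPG pre-mixed with compound (0, 5, 10, 20, 40 µM) and injected twice for 60 s each. Buffer: 10 mM HEPES-KOH pH 7.6, 90 mM KCl, 0.05% P20, 7°C. Inhibition taken as percent decrease in background-subtracted RU versus DMSO.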

[3] = molecular target: T1, DNA-3-methyladenine glycosylase; test: Inhibition of MPG in human A549 cells assessed as reduction in DNA repair at 200 and 300 uM using ethenoadenine-containing M13mp18 plasmids by plasmid based in-cell repair assay
Procedure, shortened: (§3)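 Lesion plasmid built in vitro: M13mp18 with εA at the EcoRI site; cells in DMEM/10% FBS, compound at 0, 200 or 300 µM. Plasmid transfected into cells, then recovered after harvest. EcoRI digest tests the lesion site and SacI the internal control site. Repair scored by plaque formation.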

[4] = Binding affinity to ethenoadenine containing 5'-TCGAGGATCCTGAGCTCGAGTCGACGXTCGCGAATTCTGCGGATCCAAGC-3' duplex oligonucleotide DNA (unknown origin) at 15 uM by SPR assay
Procedure, shortened: (§4)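 Biotinylated 50-mer oligonucleotide, undamaged or εA-containing, immobilized on streptavidin-coated C1 chip (Biacore T100). Compound injected at 15 µM in 10 mM HEPES-KOH pH 7.6, 90 mM KCl, 0.05% surfactant P20 at 7°C; background-subtracted RU recorded over repeated 60 s injections.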

[5] = molecular target: T1, DNA-3-methyladenine glycosylase; test: Inhibition of human purified MPG pre-incubated with compound for 10 mins followed by addition of 1,N6 ethenoadenine containing 32P-labeled duplex oligonucleotide substrates by gel-based excision activity assay
Procedure, shortened: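 Purified hMPG (2.3 nM) pre-incubated 10 min at room temperature with a range of compound concentrations. Then 7 nM εA ³²P-duplex substrate, 10 min at 37°C, in HEPES pH 7.9 buffer with 150 mM NaCl. Heat stop, APE1 cleavage of AP sites. Products resolved on 7 M urea/20% PAGE and bands quantified; IC50 from the concentration series.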

[6] = molecular target: T1, DNA-3-methyladenine glycosylase; test: Inhibition of MPG in human HeLa cell extracts at 50 to 300 uM using 1,N6 ethenoadenine containing 32P-labeled duplex oligonucleotide substrates by gel-based excision activity assay
Procedure, shortened: (§5)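 Whole-cell extract (5 µg; A549 or HeLa, made with M-PER) pre-incubated with compound at 0, 50, 100, 200 and 300 µM for 10 min at room temperature. Then 3 nM εA ³²P-duplex substrate added; buffer and workup as for purified enzyme. Product bands on denaturing urea gel quantified as percent product formation, normalised to untreated samples.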

A549 = test: Toxicity against human A549 cells assessed as reduction in cell viability at 0.2 to 1.4 mM after 72 hrs by MTT assay; format: cell-based; details: a549, 72 h, 1400 µM
Procedure, shortened: (§6)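 A549 or HeLa cells seeded at 2000 per well, treated next day for 72 h in triplicate with compound (0–2 mM). Then MTT 0.5 mg/mL for 4 h at 37°C, DMSO solubilization. Absorbance read at 570 nm minus 650 nm background; percent survival relative to untreated wells.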

[7] = molecular target: T1, DNA-3-methyladenine glycosylase; test: Inhibition of human purified MPG pre-incubated with compound for 10 mins followed by addition of 1,N6 ethenoadenine containing 32P-labeled duplex oligonucleotide substrates at 20 uM by gel-based excision activity assay
Procedure, shortened: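 Purified hMPG (2.3 nM) pre-incubated 10 min at room temperature with 20 µM compound. Then 7 nM εA ³²P-duplex added, 10 min at 37°C, in 25 mM HEPES pH 7.9, 150 mM NaCl, BSA, DTT, 10% glycerol. Stopped 65°C, AP sites cut with 15 nM APE1/5 mM MgCl₂. Denaturing 20% PAGE, band densitometry.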

[8] = Binding affinity to 5'-TCGAGGATCCTGAGCTCGAGTCGACGXTCGCGAATTCTGCGGATCCAAGC-3' duplex oligonucleotide DNA (unknown origin) at 15 uM by SPR assay; procedure, shortened: as §4
[9] = molecular target: T1, DNA-3-methyladenine glycosylase; test: Inhibition of MPG in human HeLa cells assessed as reduction in DNA repair at 200 and 300 uM using ethenoadenine-containing M13mp18 plasmids by plasmid based in-cell repair assay; procedure, shortened: as §3
[10] = molecular target: T1, DNA-3-methyladenine glycosylase; test: Inhibition of MPG in human A549 cell extracts at 50 to 300 uM using 1,N6 ethenoadenine containing 32P-labeled duplex oligonucleotide substrates by gel-based excision activity assay; procedure, shortened: as §5
[11] = molecular target: DNA repair nuclease/redox regulator APEX1 (Homo sapiens) (UniProt P27695); test: Inhibition of APE1 (unknown origin) pre-incubated with compound for 10 mins followed by addition of […] at 20 to 40 uM by gel-based excision activity assay
HeLa = test: Toxicity against human HeLa cells assessed as reduction in cell viability at 0.2 to 1.4 mM after 72 hrs by MTT assay; format: cell-based; details: 1400 µM; procedure, shortened: as §6
[12] = molecular target: T1, DNA-3-methyladenine glycosylase; test: Inhibition of MPG in human A549 cells assessed as reduction in DNA repair at 300 uM using ethenoadenine-containing M13mp18 plasmids by plasmid based in-cell repair assay; procedure, shortened: as §3
[13] = molecular target: T1, DNA-3-methyladenine glycosylase; test: Inhibition of MPG in human HeLa cells assessed as reduction in DNA repair at 300 uM using ethenoadenine-containing M13mp18 plasmids by plasmid based in-cell repair assay; procedure, shortened: as §3
[14] = molecular target: N-glycosylase/DNA lyase (Homo sapiens) (UniProt O15527); test: Inhibition of OGG1 in human A549 cells assessed as reduction in DNA repair at 200 and 300 uM using 8-oxodG-containing M13mp18 plasmids by plasmid based in-cell repair assay; procedure, shortened: as §1
[15] = molecular target: T1, DNA-3-methyladenine glycosylase; test: Inhibition of human purified MPG binding to immobilized ethenoadenine containing 5'-TCGAGGATCCTGAGCTCGAGTCGACGXTCGCGAATTCTGCGGATCCAAGC-3' duplex oligonucleotide at 40 uM by SPR assay; procedure, shortened: as §2
[16] = molecular target: N-glycosylase/DNA lyase (Homo sapiens) (UniProt O15527); test: Inhibition of OGG1 (unknown origin) pre-incubated with compound for 10 mins followed by addition of […] containing 32P-labeled duplex oligonucleotide substrates at 20 to 40 uM by gel-based excision activity assay
Procedure, shortened: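 Purified OGG1 pre-incubated with compound (0, 20, 40 µM) 10 min at room temperature. Products resolved on denaturing 20% polyacrylamide/7M urea gels; band intensities quantified.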

T1 sequence (P29372 whole entry): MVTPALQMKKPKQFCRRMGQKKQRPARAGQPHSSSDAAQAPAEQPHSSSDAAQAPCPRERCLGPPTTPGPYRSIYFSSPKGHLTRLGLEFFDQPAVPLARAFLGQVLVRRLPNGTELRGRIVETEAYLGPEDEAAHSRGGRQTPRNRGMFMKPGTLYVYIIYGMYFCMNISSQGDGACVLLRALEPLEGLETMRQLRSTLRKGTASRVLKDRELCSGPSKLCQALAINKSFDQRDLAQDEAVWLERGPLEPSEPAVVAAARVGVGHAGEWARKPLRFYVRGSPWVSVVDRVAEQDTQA
Chain of N-glycosylase/DNA lyase (Homo sapiens) (O15527 whole entry): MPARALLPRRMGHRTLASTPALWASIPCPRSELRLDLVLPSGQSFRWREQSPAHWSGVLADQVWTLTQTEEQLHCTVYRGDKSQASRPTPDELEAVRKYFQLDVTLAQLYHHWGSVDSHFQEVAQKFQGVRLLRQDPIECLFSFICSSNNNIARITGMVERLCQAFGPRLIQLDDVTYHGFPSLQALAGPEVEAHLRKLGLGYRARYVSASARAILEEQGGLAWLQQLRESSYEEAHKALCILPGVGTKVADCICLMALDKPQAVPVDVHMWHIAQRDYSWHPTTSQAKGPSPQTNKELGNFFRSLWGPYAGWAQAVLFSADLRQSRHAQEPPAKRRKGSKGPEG
Chain of DNA repair nuclease/redox regulator APEX1 (Homo sapiens) (P27695 whole entry): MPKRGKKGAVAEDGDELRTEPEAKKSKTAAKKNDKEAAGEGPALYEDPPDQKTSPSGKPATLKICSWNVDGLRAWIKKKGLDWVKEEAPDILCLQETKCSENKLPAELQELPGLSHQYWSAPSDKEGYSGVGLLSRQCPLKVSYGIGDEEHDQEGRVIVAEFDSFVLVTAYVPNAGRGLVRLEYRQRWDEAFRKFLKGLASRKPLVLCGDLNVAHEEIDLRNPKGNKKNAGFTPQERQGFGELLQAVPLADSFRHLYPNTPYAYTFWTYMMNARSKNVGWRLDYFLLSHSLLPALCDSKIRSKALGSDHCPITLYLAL

Q: With `O.O=c1c(O)c(-c2ccc(O)cc2O)oc2cc(O)cc(O)c12` as the compound, how does the inhibition [1] read?
A: inactive

Q: What about the IC50 [2] of the same compound?
A: 12000 nM

Q: And the inhibition [3]?
A: Dose-dependent effect

Q: And the Activity [4]?
A: inactive

Q: And the IC50 [5]?
A: 2600 nM

Q: And the inhibition [6]?
A: Dose-dependent effect

Q: What about the Activity (A549) of the same compound?
A: Non-toxic

Q: What about the inhibition [7] of the same compound?
A: 81%

Q: And the Activity [8]?
A: inactive

Q: And the inhibition [9]?
A: Dose-dependent effect

Q: And the inhibition [10]?
A: Dose-dependent effect

Q: And the inhibition [11]?
A: inactive

Q: What about the Activity (HeLa) of the same compound?
A: Non-toxic

Q: And the inhibition [12]?
A: 50%

Q: What about the inhibition [13] of the same compound?
A: 50%

Q: And the inhibition [14]?
A: inactive

Q: And the inhibition [15]?
A: Active

Q: And the inhibition [16]?
A: inactive

Q: With `O=C/C=C/c1ccccc1` as the compound, how does the inhibition [7] read?
A: 0%

Q: Which Activity [4] does the source give for `O=C1c2c(O)ccc(O)c2C(=O)c2c(NCCNCCO)ccc(NCCNCCO)c21` [MITOXANTRONE HYDROCHLORIDE] here?
A: Active

Q: What about the IC50 [5] of the same compound?
A: 2500 nM

Q: For `O=c1c(O)c(-c2ccc(O)c(O)c2)oc2cc(O)cc(O)c12`, which inhibition [6] is on record?
A: inactive

Q: And the inhibition [7]?
A: 38% and 44%

Q: What about the inhibition [10] of the same compound?
A: inactive

Q: For `O=C(O)/C=C/c1ccc(O)c(O)c1`, which inhibition [7] is on record?
A: 0%

Q: Which Activity [4] does the source give for `Cc1cc2c(C(C)C)c(O)c(O)c(C=O)c2c(O)c1-c1c(C)cc2c(C(C)C)c(O)c(O)c(C=O)c2c1O` [GOSSYPOL] here?
A: Active

Q: And the IC50 [5]?
A: 3000 nM

Q: With `O=C(O)C1=CC(=C(c2ccc(O)c(C(=O)O)c2)c2ccc(O)c(C(=O)O)c2)C=CC1=O` [AURINTRICARBOXYLIC ACID] as the compound, how does the IC50 [5] read?
A: 200 nM

Q: For `O=c1c(O)c(-c2ccc(O)cc2)oc2cc(O)cc(O)c12`, which inhibition [7] is on record?
A: 25%

Q: With `O=c1c(O)c(-c2cc(O)c(O)c(O)c2)oc2cc(O)cc(O)c12` as the compound, how does the inhibition [7] read?
A: 36%
